Compounds with a hit are over-represented: about 3.9% of the library has one in this group of screens.
CHRM1 agonist = agonists of human M1 muscarinic receptor; hit rate 0.33% among 360,000; activation, % at 3 µM; CHO-K1 hM1, Fluo-8 calcium fluorescence, agonist mode; 0% DMSO, 100% acetylcholine EC100;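 active = activation above the run's mean compound activation plus 3 SD, cut at about 16% in these data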;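 also: peak over basal fluorescence ratio within a 140 s kinetic read after compound addition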
Target sequence (P11229 whole entry, looked up): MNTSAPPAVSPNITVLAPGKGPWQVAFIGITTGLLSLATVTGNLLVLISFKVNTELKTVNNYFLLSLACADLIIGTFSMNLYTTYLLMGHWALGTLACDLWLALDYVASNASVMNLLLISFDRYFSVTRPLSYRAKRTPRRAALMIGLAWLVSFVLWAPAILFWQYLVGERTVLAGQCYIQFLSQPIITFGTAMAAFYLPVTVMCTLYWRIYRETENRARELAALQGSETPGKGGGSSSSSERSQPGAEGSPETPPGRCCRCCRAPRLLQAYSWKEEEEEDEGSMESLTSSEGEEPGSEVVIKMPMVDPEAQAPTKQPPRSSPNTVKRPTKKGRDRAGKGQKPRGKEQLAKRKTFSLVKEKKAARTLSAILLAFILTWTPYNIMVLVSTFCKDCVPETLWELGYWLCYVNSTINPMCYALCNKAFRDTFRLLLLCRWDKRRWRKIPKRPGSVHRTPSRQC
TAAR1 antagonist = human TAAR1 antagonism; inhibition, % at 3 µM; AID 624466; CHO RD-HGA16 TAAR1, Fluo-8 calcium fluorescence, antagonist; hit rate 1.5% among 360,000;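 active = inhibition above a per-plate cutoff, the mean inhibition of test compounds on that plate plus 3 SD, cut at about 49% in these data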;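 also: 0% = DMSO plus EC80 beta-PEA response and 100% = DMSO alone without agonist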
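Test system: CHO RD-HGA16 cells bearing hTAAR1 | Reagent: β-PEA, EC80 | Compound dosing: 3 µM, single point | Schedule: Dye loading 75 min at 37 °C, then 30 min room temperature | Signal: Calcium fluorescence with Fluo-8 | Evaluation: Percent inhibition of PEA-evoked calcium signal, max/basal emission ratio | Control set: DMSO-only wells and EC80 β-PEA-stimulated wells | Repeats: Singlicate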
TAAR1 ag = human TAAR1 agonism; Q96RJ0; CHO RD-HGA16 TAAR1, Fluo-8 calcium fluorescence; vehicle wells 0%, saturating PEA agonist 100%; activation, % at 3 µM; hit rate 0.99% among 360,000; AID 624467;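 active = activation above the mean activation of all test compounds in the run plus 3 SD, cut at about 38% in these data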
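System: CHO-derived RD-HGA16 cells with stable Gα16 and human TAAR1. Times: 17-24 h plating, Fluo-8 75 min 37 °C, 30 min RT. Measured by: calcium-sensitive Fluo-8 signal, excitation 470-495, emission 515-575 nm. Read-out basis: % activation relative to PEA EC100 response. Control set: DMSO and PEA EC100. Repeats: no replicates (n 1).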
M1 PAM = positive allosteric modulators of human M1 muscarinic receptor; P11229; CHO-K1 hM1, Fluo-8 calcium fluorescence, ACh EC20; 0% = ACh EC20, 100% = maximal ACh; activation, % at 3 µM; hit rate 0.088% among 360,000; in the data active = activation above about 19%, passing the limit was not always enough
M1 antag = antagonists of human M1 muscarinic receptor. P11229. CHO-K1 hM1, Fluo-8 calcium fluorescence, ACh EC80 antagonist. hit rate 1.3% among 360,000. inhibition, % at 3 µM;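 active = percent inhibition above its own plate's cutoff, namely the mean of that plate's compound wells plus 3 SD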;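 also: peak over basal fluorescence ratio during 140 s after agonist addition; 0% = ACh EC80 plus DMSO and 100% = DMSO alone without agonist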
HTR2A ag = activates the mouse 5-HT2A serotonin receptor. activation, % at 7.6 µM. AID 624169. P35363. CHO-K1 mHTR2A beta-arrestin complementation, luminescence; percent of 30 µM serotonin response. hit rate 0.66% among 360,000;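 active = activation above a run cutoff, the mean activation of all tested compounds plus 3 SD, cut at about 14% in these data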;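 also: 0% = plate median of compound wells and 100% = 30 µM serotonin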
* hit, by the source's call; . = no result shown.

SMILES	CHRM1 agonist	TAAR1 antagonist	TAAR1 ag	M1 PAM	M1 antag	HTR2A ag
CCN1/C(=C2\C(=O)N(C)C(=S)N2C)C=Cc2cc(C)ccc21	-8	-12	0	3	-2	4
COc1ccc(Cl)cc1Cn1c(C)c(C(=O)NCc2cccc([N+](=O)[O-])c2)sc1=O	-11	21	2	-32	80*	-2
CN(C)S(=O)(=O)N1CCC(Oc2cccc(C(=O)NC3CCCCC3)c2)CC1	2	-2	2	-3	-1	7
C=CCN(CC=C)CCOc1ccc2ccccc2c1	-10	-5	39*	3	-5	0
O=C1/C(=C\c2ccc(O)c(O)c2)SC(=S)N1Cc1ccccc1	11	-14	38*	-4	10	-4
O=C(CN(Cc1ccco1)C(=O)c1ccc(F)cc1)Nc1ccccc1Br	-1	-8	1	1	-4	4
c1ccc(-c2ccccc2OCCN2CCCC2)cc1	-11	2	0	-29	68*	-9
CCOC(=O)Nc1ccc2c(c1)N(C(=O)CCN1CCOCC1)c1ccccc1S2=O (stereo unspecified)	-6	6	18	-27	78*	-6
CC(C)c1cccc(-c2ccc3c(c2)S(=O)(=O)c2cccc(C(=O)NCc4ccco4)c2C3=O)c1	-1	52*	12	7	-4	-6
COc1ccc(NC(=O)CN(C)C(=O)CSCc2ccc(C)cc2)cc1	0	-10	2	3	-18	-10
O=C(NCc1ccccc1Cl)NCc1ccccc1Cl	-5	-36	0	7	-7	4
CCc1nc2ccc(C(=O)Nc3cccc(OCC(=O)N(C)C)c3)cn2c1N(C)Cc1cc2ccccc2s1	-1	71*	9	-25	50*	-2
CCN(CC)C(=O)N1c2ccccc2C=Cc2ccccc21	-6	11	10	-2	-7	-5
COc1ccc(CNC(=O)Cc2cccs2)cc1	0	.	.	14	-17	5
Cc1ccc(C(=O)OCC(=O)Nc2ccc3c(c2)OCO3)c(O)c1	0	2	22	4	-8	-9
O=C(c1ccc(OC2CCN(Cc3ccccn3)CC2)cc1)N1CCCCO1	-13	-13	4	15	-4	1
CCCCCCCCCCn1ccc(=N)cc1	-8	-3	18	-25	63*	0
CCOc1ccc(S(=O)(=O)Nc2ccc(C(=O)NCC(c3ccco3)N3CCCCC3)cc2)cc1 (stereo unspecified)	-5	-7	14	-13	10	-16
COc1ccc(CNCc2c(O)c(Cl)cc3c(C)c(C)c(=O)oc23)c(OC)c1	-3	4	-1	6	-3	-6
Cc1nc2sccn2c(=O)c1S(=O)(=O)NCC1CCN(Cc2ccccc2Cl)CC1	-14	-22	0	-36	39*	-8
O=C(NNC(=S)NC(=O)c1cccs1)c1ccc(O)cc1	-1	-19	-1	17	-21	-8
CN1CCC(=O)N([C@H](CSc2ccc(Br)cc2)c2ccccc2)CC1	-13	14	14	-38	55*	-12
CN(C)C(=S)SCCn1c(N)nc(N(C)C)nc1=O	-3	-9	2	-2	9	1
COc1ccccc1-c1ocnc1C(=O)N1CCN(S(=O)(=O)c2ccc(NC(C)=O)cc2)CC1	-2	11	-1	6	-10	10
COC(=O)CSc1nc2c(c(=O)n(C)c(=O)n2C)n1CCCc1ccccc1	-2	-1	12	-1	-10	3
SMILES	CHRM1 agonist	TAAR1 antagonist	TAAR1 ag	M1 PAM	M1 antag	HTR2A ag
N#CC1=C(c2ccccc2)/C(=C/c2ccccc2)OC1=O	2	58*	12	13	4	-1
CC1CCCN(CCCNC(=O)c2ccc3c(c2)N(Cc2cccc(Cl)c2)C(=O)c2ccccc2S3=O)C1 (stereo unspecified)	-6	7	13	-27	40*	-8
COc1ccc(NC(=O)c2cc(-c3ccccn3)nc3ccccc23)c(OC)c1	-2	54*	14	-14	21	0
Cc1ccc(NC(=O)COC(=O)c2ccc(Cl)nc2)cc1S(=O)(=O)N1CCCCC1	7	17	10	7	5	-1
COc1ccc(NS(=O)(=O)c2ccc(C(=O)N(C)Cc3cccs3)cc2)cc1	25*	34	45*	-7	2	3
Cc1nc(NCc2ccc(S(N)(=O)=O)cc2)c2c(C)c(C)sc2n1	-5	3	2	0	0	-5
COC(=O)c1cc(CSc2nc3ccccc3c(=O)n2C)oc1C	-5	40	4	-31	67*	3
Cc1ccccc1C(=O)Nc1ccccc1C(=O)NCc1ccccc1	0	49*	8	-8	18	-8
NC(CSC(c1ccccc1)(c1ccccc1)c1ccccc1)C(=O)O (stereo unspecified)	-8	14	0	-25	40*	-2
COc1ccc(C(CNC(=O)c2cccc(NS(=O)(=O)c3ccccc3)c2)N(C)C)cc1 (stereo unspecified)	-6	-18	5	-20	48*	-5
O=S1(=O)C[C@H](N2CC[C@@H](O)C2)[C@@H](COCc2ccccc2)N1	-5	-7	0	-1	8	4
O=C(Nc1ccccc1O)c1cc2cc(Br)ccc2oc1=O	-3	-9	0	9	-12	2
COc1ccc(CNc2nc(-c3cccnc3)nn2C(=O)C(C)C)cc1	0	3	2	9	-2	1
CC(NC(=O)Nc1ccc(Cl)c(Cl)c1)C(c1ccccc1)N1CCOCC1 (stereo unspecified)	30*	9	57*	3	10	0
C[C@H](NC(=O)c1nc[nH]c1C(=O)NCC(=O)OCc1ccccc1)C(=O)OC(C)(C)C	-2	48	16	-8	7	-4
Cn1ccnc1COc1ccc(/C=N/O)cc1	-6	-15	1	0	-3	1
CCOC(=O)C1CCCN(C(=O)CCCn2nnnc2CN2CCC(C)CC2)C1 (stereo unspecified)	22*	-17	1	0	-8	1

Screening results as filed in PubChem BioAssay.
